Experimental data published in PubChem BioAssay.
Activity calls are given as the source filed them.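 The calls were made as follows, unless noted: active = visually confirmed hit in the image check and inhibition above 20%; inconclusive = visually confirmed hit but inhibition not above 20%; inactive = no visual hit in the image check.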

Assays:
[1] = inhibitors of TNFa-induced NFkB p65 translocation, primary screen, imaging, HUVEC, MLSMR starter and 10KST1 sets (AID 438;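 active = inhibition above 20% together with a positive visual image hit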;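 also: compound added about 3h40 before a 20 min TNFalpha stimulation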;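 as to inhibition: signal is the nuclear over cytoplasmic p65 intensity ratio per well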); conditions: HUVEC TNFa-induced p65 nuclear translocation; cell count: measured here: nuclei count (cytotoxicity indicator), at 2.08 µM; inhibition: at 2 µM, stronger effect = higher value, 0% TNFa-plus-vehicle, 100% no-TNFa wells
[2] = inhibitors of mutant huntingtin aggregation, primary screen, imaging, exon1htt(103Q)mCFP cells, high-content imaging (AID 483;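 active = visual image review flags a hit and inhibition of aggregation exceeds 20%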;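 also: compound exposure lasted 3 days before fixation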;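 as to nuclei count: percent of the per-plate median nuclei count of sample wells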); conditions: exon1htt(103Q)mCFP cell line, aggregate imaging, at 2 µM; inhibition of aggregation: stronger effect = higher value; nuclei count: measured here: cell count, toxicity
[3] = inhibitors of E-selectin induction by TNFa, primary screen, imaging, HUVEC, immunofluorescence, MLSMR starter and 10KST1 sets (AID 487); conditions: HUVEC TNFalpha-induced E-selectin immunofluorescence imaging, at 2 µM; inhibition: stronger effect = higher value; nuclei count: measured here: cell number, toxicity;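 as to inhibition: signal is fraction of cell area covered by stained E-selectin grains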;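 as to nuclei count: 100% = median nuclei count of all wells on the same plate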
[4] = target: Voltage-gated potassium channel subunit beta-2 (Rattus norvegicus) (UniProt P62483); experiment: KvBeta enzyme negative modulators, primary screen, biochemical, NADPH fluorescence (AID 622;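 active = fluorescence slope higher than the sample average by over 3 SD, cut at about -0.22 in these data, passing the limit was not always enough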;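 also: slope of raw intensity against log time taken from 70 to 1610 s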); conditions: recombinant KvBeta, 4-cyanobenzaldehyde reduction, at 10 µM, stronger effect = higher value
[5] = target: Voltage-gated potassium channel subunit beta-2 (Rattus norvegicus) (UniProt P62483); experiment: KvBeta positive modulators, primary screen, biochemical, NADPH fluorescence (AID 623;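 active = NADPH fluorescence slope more negative than the mean of all samples by about 3 SD, 99.7% confidence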;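 also: fluorescence intensity change per second fitted from 20 to 320 s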); conditions: Recombinant KvBeta, NADPH fluorescence decrease slope, 10 min; at 10 µM; stronger effect = lower value
[6] = target: Muscarinic acetylcholine receptor M4 (Homo sapiens) (UniProt P08173); experiment: compounds altering M4/GIRK thallium flux, either direction, primary screen, M4 allosteric agonist project, cell-based, HEK293 M4/GIRK, BTC-AM (AID 625;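 active = fluorescence slope after compound addition differing from the mean of all tested samples at 99.7% confidence, mostly higher but some lower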;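 also: thallium influx through GIRK channels coupled to M4 in HEK293 cells with BTC-AM dye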); conditions: at 10 µM, actives lie on both sides
Procedure, shortened: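 Material – HEK293 cells with M4 receptor and GIRK channels · Buffer or medium – pH 7.3 thallium assay buffer · Doses – one dose, 10 µM final · Timing – cells overnight at 37 °C, BTC-AM loading 1 h, reads 2 min total · Measured by – kinetic fluorescence with BTC-AM dye · Controls – carbachol and DMSO controls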

[7] = inhibitors of Sendai virus-induced IRF3 signaling, primary screen, TLR/RLR signaling modifier project, cell-based, Sendai virus stimulus, luciferase, 10K MLSCN set (AID 602276;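 active = inhibition at or above 50% at 10 µM; inactive = inhibition below 50%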;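 also: firefly luciferase from ISG56 promoter only with Renilla not read in this screen; 0% = Sendai virus plus DMSO and 100% = medium plus DMSO without virus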); conditions: HEK293 RL24 IRF3 luciferase reporter, at 10 µM, stronger effect = higher value
[8] = inhibitors of poly I:C-induced TLR3 signaling, primary screen, cell-based, poly I:C stimulus, luciferase, 10K MLSCN set (AID 602277;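 active = inhibition of the reporter signal at or above 50%; inactive = inhibition below 50%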); conditions: HEK293-TLR3 RL24 IRF3 luciferase reporter, at 10 µM, stronger effect = higher value

Voltage-gated potassium channel subunit beta-2 (Rattus norvegicus), sequence (P62483 whole entry, looked up): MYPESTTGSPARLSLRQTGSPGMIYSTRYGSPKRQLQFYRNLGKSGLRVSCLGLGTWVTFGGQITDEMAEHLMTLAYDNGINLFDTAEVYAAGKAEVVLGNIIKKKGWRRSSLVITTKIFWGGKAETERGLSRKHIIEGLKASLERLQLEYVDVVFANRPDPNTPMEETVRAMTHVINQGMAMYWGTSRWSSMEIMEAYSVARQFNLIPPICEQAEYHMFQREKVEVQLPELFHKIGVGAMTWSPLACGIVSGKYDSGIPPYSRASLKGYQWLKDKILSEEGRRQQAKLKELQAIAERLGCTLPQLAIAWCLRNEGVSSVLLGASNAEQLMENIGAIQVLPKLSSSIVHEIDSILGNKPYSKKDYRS
Muscarinic acetylcholine receptor M4 (Homo sapiens), sequence (P08173 whole entry, looked up): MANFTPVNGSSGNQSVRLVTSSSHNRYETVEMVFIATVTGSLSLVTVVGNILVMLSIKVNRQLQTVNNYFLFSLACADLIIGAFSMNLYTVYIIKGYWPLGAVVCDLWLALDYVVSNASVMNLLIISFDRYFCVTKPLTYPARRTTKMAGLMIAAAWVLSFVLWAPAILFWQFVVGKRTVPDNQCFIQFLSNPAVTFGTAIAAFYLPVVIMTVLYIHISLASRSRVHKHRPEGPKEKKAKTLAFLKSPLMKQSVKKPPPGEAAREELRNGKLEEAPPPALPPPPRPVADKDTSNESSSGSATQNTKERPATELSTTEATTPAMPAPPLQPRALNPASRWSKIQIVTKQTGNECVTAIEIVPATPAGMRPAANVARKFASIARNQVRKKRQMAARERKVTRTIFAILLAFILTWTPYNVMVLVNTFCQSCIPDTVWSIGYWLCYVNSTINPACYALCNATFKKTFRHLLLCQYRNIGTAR

SMILES | cell count [1] | inhibition [1] | inhibition of aggregation [2] | nuclei count [2] | inhibition [3] | nuclei count [3] | fluorescence slope [4] | NADPH fluorescence slope [5] | fluorescence slope [6] | inhibition [7] | inhibition [8]
COc1ccc(OC)c(N2Cc3cc(C)c(C)cc3C2)c1 | 561 | -3.1% (inactive) | 0.2% (inactive) | 79.6% | -8.6% (inactive) | 86.7% | -0.476 (inactive) | -6.9e-05 (inactive) | 0.00388 (inactive) | -3.86% (inactive) | -7.05% (inactive)
Cn1c(=O)c2ccccc2n(Cc2ccccc2F)c1=O | 254 | -8.1% (inactive) | 8.7% (inactive) | 74.6% | -51.8% (inactive) | 73.9% | -0.451 (inactive) | -7.1e-05 (inactive) | 0.00416 (inactive) | 1.3% (inactive) | 65.6% (active)
CCN1CCN(C(=O)c2cn(CCOC)c(=O)c3c2c2ccccc2n3C)CC1 | 460 | 2.7% (inactive) | 2.4% (inactive) | 108% | -40.3% (inactive) | 109% | -0.582 (inactive) | -6.9e-06 (inactive) | 0.00622 (inactive) | 6.11% (inactive) | 14.5% (inactive)
CCOCCn1cnc2sc(C(=O)Nc3nc(C)c(C(=O)OCC)s3)c(C)c2c1=O | 785 | -3.7% (inactive) | 2.9% (inactive) | 121% | -9.6% (inactive) | 105% | -0.26 (inactive) | 4.1e-06 (inactive) | 0.0063 (inactive) | 11.8% (inactive) | -0.0117% (inactive)
CCOC(=O)c1c(NC(=O)CSc2nc3c(c(=O)n(C)c(=O)n3C)n2C(C)C)sc(C)c1C | 547 | 1.2% (inactive) | 17.1% (inactive) | 110% | 26.4% (inactive) | 82.3% | -0.564 (inactive) | -2.9e-05 (inactive) | 0.00617 (inactive) | 18% (inactive) | 20.6% (inactive)
O=C(Nc1nc(-c2ccc(S(=O)(=O)N3CCCCCC3)cc2)cs1)c1cccs1 | 368 | 15% (inactive) | -6.4% (inactive) | 115% | -30.6% (inactive) | 122% | -0.53 (inactive) | -2.4e-05 (inactive) | 0.0134 (active) | 10.4% (inactive) | 3.6% (inactive)
Cc1ccc(Cn2ccc(NC(=O)c3noc4c3CCCC4)n2)cc1 | 246 | -0.8% (inactive) | -6.8% (inactive) | 97.7% | 44.7% (inactive) | 117% | -0.539 (inactive) | -3.2e-05 (inactive) | 0.00747 (inactive) | 10% (inactive) | -98.2% (inactive)
O=C(C1CCN(S(=O)(=O)c2cccnc2)CC1)N1CCN(c2ccc(Cl)cc2)CC1 | 447 | -1.6% (inactive) | 11.5% (inactive) | 109% | -26.1% (inactive) | 100% | -0.447 (inactive) | 3.3e-05 (inactive) | 0.00572 (inactive) | 7.3% (inactive) | -25.5% (inactive)
COCCNC(=O)CN(C)S(=O)(=O)c1ccc2c(c1)OCCO2 | 577 | -12.1% (inactive) | -1.9% (inactive) | 101% | -59.8% (inactive) | 108% | -0.527 (inactive) | 1.9e-05 (inactive) | 0.00472 (inactive) | 11.9% (inactive) | 21.2% (inactive)
CCn1c(=O)cc(OCC(=O)Nc2cc(C)ccn2)c2ccccc21 | 300 | -0.6% (inactive) | -7.1% (inactive) | 101% | -11.5% (inactive) | 126% | -0.537 (inactive) | -5.7e-06 (inactive) | 0.00495 (inactive) | 13.4% (inactive) | 21.3% (inactive)
COc1oc(-c2ccccc2)nc1C(F)(F)F | 353 | 4.1% (inactive) | 0.7% (inactive) | 106% | -15.8% (inactive) | 116% | -0.473 (inactive) | -3.2e-05 (inactive) | 0.00537 (inactive) | 3.7% (inactive) | 12.2% (inactive)
CC1CCCC(NC(=O)CSc2ncccc2C(=O)O)C1C (stereo not drawn) | 660 | -10% (inactive) | 7.4% (inactive) | 117% | -55.4% (inactive) | 112% | -0.566 (inactive) | -8.3e-06 (inactive) | 0.00597 (inactive) | 13.9% (inactive) | 24.3% (inactive)
O=C(CSc1nc2ccccc2c(=O)n1CCC(=O)N1CCCCC1)NCc1ccccc1 | 495 | -7.5% (inactive) | 1% (inactive) | 103% | 16.9% (inactive) | 101% | -0.507 (inactive) | 1.6e-05 (inactive) | 0.00538 (inactive) | 17.4% (inactive) | 24.1% (inactive)
CCc1cc2c(=O)c(-c3ccc4c(c3)OCCO4)coc2cc1OC(=O)c1ccco1 | 637 | -5.2% (inactive) | 4.7% (inactive) | 92.8% | -184% (inactive) | 105% | -0.554 (inactive) | -4.2e-05 (inactive) | 0.00495 (inactive) | -45.7% (inactive) | -122% (inactive)
COC(=O)c1ccccc1NC(=O)Cn1c(-c2nonc2N)nc2ccccc21 | 363 | 5.8% (inactive) | -2.5% (inactive) | 1.9% | -162% (inactive) | 102% | -0.537 (inactive) | -5.1e-05 (inactive) | 0.00504 (inactive) | 47.8% (inactive) | 30% (inactive)
COC(=O)c1ccc(CSc2nc3c(cnn3-c3ccc(C)c(C)c3)c(=O)[nH]2)o1 | 433 | 9.3% (inactive) | 2.1% (inactive) | 98.4% | -55.6% (inactive) | 108% | -0.388 (inactive) | 0.000113 (inactive) | 0.0057 (inactive) | 8.02% (inactive) | 13.9% (inactive)
O=S1(=O)Nc2c(ccc3cccnc23)-c2ccccc21 | 318 | 77.8% (active) | -31.5% (inactive) | 50.8% | 47.4% (inactive) | 94.2% | -0.465 (inactive) | -0.000334 (inactive) | 0.00395 (inactive) | -4.82% (inactive) | -17.5% (inactive)
COc1cc(CNc2ccc(N3CCOCC3)c(C(=O)O)c2)ccc1OCC(N)=O | 362 | -2.2% (inactive) | -15.5% (inactive) | 99.3% | 26.6% (inactive) | 98.6% | -0.343 (inactive) | 0.000117 (inactive) | 0.00665 (inactive) | 5.32% (inactive) | 9.86% (inactive)
Cc1ccccc1-c1nc(CN2CCC(C(=O)NCc3cccnc3)CC2)c(C)o1 | 349 | -2.3% (inactive) | -3.7% (inactive) | 103% | -149% (inactive) | 119% | -0.476 (inactive) | -0.000229 (inactive) | 0.00551 (inactive) | 7.42% (inactive) | 17.2% (inactive)
CC(C)C(=O)Nc1cccc(NC(=O)c2cccnc2)c1 | 311 | 7.2% (inactive) | -20.9% (inactive) | 95.6% | -167% (inactive) | 104% | -0.611 (inactive) | 7.6e-06 (inactive) | 0.00325 (inactive) | -7.88% (inactive) | -11.4% (inactive)
O=C(NC(C(=O)c1ccccc1)n1ccc(=O)[nH]c1=O)c1ccccc1 (stereo not drawn) | 596 | -5.6% (inactive) | -13% (inactive) | 104% | -6.1% (inactive) | 104% | -0.449 (inactive) | -9.3e-05 (inactive) | 0.00666 (inactive) | 6.2% (inactive) | 12% (inactive)
C/C(NC1CCCC1)=C(/C#N)C(N)=O | 396 | -23.5% (inactive) | -0.6% (inactive) | 108% | -38.9% (inactive) | 144% | -0.583 (inactive) | -2.4e-05 (inactive) | 0.00436 (inactive) | 16.9% (inactive) | 22.8% (inactive)
CCc1ccccc1NC(=O)CSc1nc2n[nH]c(C)c2c(=N)n1-c1ccc(OC)cc1 | 453 | 17.4% (inactive) | -1.3% (inactive) | 104% | 41.3% (inactive) | 103% | -0.47 (inactive) | -4.8e-05 (inactive) | 0.00766 (inactive) | 15.1% (inactive) | 20.3% (inactive)
Cc1ccc(S(=O)(=O)N2CCCC2C(=O)n2nc(C)cc2C)cc1 (stereo not drawn) | 432 | -12.3% (inactive) | 15.8% (inactive) | 86.2% | 46.7% (inactive) | 93.5% | -0.341 (inactive) | -4.4e-05 (inactive) | 0.00537 (inactive) | 12.5% (inactive) | 19.1% (inactive)
N#Cc1ccc(CSc2nnc(-c3cnccn3)o2)cc1 | 489 | -15% (inactive) | -20.4% (inactive) | 106% | -60.9% (inactive) | 105% | -0.555 (inactive) | -5.1e-06 (inactive) | 0.00528 (inactive) | 2.28% (inactive) | 5.14% (inactive)
COCC(=O)NC(c1ccccc1)c1ccccc1 | 336 | 9.4% (inactive) | 4.5% (inactive) | 100% | -13.4% (inactive) | 122% | -0.561 (inactive) | -7e-05 (inactive) | 0.00683 (inactive) | 14.6% (inactive) | 19.5% (inactive)
COc1ccc2c(C(F)(F)F)cc(=O)oc2c1C | 701 | -1.8% (inactive) | 0.8% (inactive) | 99.9% | -97% (inactive) | 111% | -0.428 (inactive) | 1.9e-05 (inactive) | 0.00456 (inactive) | 17% (inactive) | 11.3% (inactive)
c1ccc(-c2nnc(CN3CCC4(CC3)OCCO4)o2)cc1 | 407 | -6.8% (inactive) | 15.2% (inactive) | 70.5% | -27% (inactive) | 118% | -0.596 (inactive) | 1.6e-05 (inactive) | 0.0059 (inactive) | 8.62% (inactive) | 10.2% (inactive)
